In ChEMBL document CHEMBL3817772, “Design, Synthesis, and Biological Evaluations of Hydroxypyridonecarboxylic Acids as Inhibitors of HIV Reverse Transcriptase Associated RNase H” (J Med Chem, 2016):
pIC50: −log10 of the molar value.

Test system: not listed separately
Assay: Inhibition of HIV-1 RT-RNase H activity expressed in Escherichia coli JM109 using RNA 5'-end directed cleavage measuring HTS-3 as substrate by fluorescence-based assay
Set-up: species or system Human immunodeficiency virus 1
In short: (§1)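 RT RNase H cleavage of fluorescein/Dabcyl-labelled RNA/DNA duplexes, with substrate in excess over RT. HTS-1 probes internal cleavage, HTS-2 DNA 3'-end-directed cleavage, and HTS-3 (fluorescein RNA annealed to Dabcyl DNA) RNA 5'-end-directed cleavage.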

Point of comparison: `O=C(O)c1cn(CC2(c3ccccc3)CCCC2)cc(O)c1=O`, pIC50 5.31. Against it:
- CCOC(=O)c1cn(Cc2ccc(F)cc2)cc(O)c1=O — lower, < 4.60
- O=C(O)c1cn(Cc2ccc(F)c(Cl)c2)cc(O)c1=O — lower, < 4.60
- O=C(O)c1c[nH]cc(O)c1=O — lower, < 4.60
- NCc1ccc(-c2ccc(Cn3cc(O)c(=O)c(C(=O)O)c3)cc2)cc1 — within 0.2 log units, 5.41
- O=C(O)c1cn(Cc2ccc(Cl)cc2)cc(O)c1=O — lower, < 4.60
- O=C(O)c1cn(Cc2ccc(F)cc2)cc(O)c1=O — lower, < 4.60
- O=C(O)c1cn(Cc2ccc(F)cc2F)cc(O)c1=O — lower, < 4.60
- Cc1cc(Cn2cc(O)c(=O)c(C(=O)O)c2)ccc1F — lower, < 4.60
- O=C(O)c1cn(Cc2ccc(Cl)c(Cl)c2)cc(O)c1=O — lower, < 4.60
- O=C(O)c1ccc(Cn2cc(O)c(=O)c(C(=O)O)c2)cc1 — lower, < 4.60
- CC(c1cccc2ccccc12)n1cc(O)c(=O)c(C(=O)O)c1 (stereo not drawn) — 0.42 log units lower, 4.89
- O=C(O)c1cn(Cc2cccc(C(F)(F)F)c2)cc(O)c1=O — lower, < 4.60
- O=C(O)c1cn(Cc2ccccc2)cc(O)c1=O — lower, < 4.60

Target: Human immunodeficiency virus type 1 reverse transcriptase (Human immunodeficiency virus 1, UniProt Q72547)
Assay: Inhibition of HIV-1 RT RNA-dependent DNA polymerase activity expressed in Escherichia coli JM109 using [3H]TTP/ poly(rA)-oligo(dT)16 as substrate incubated for 20 mins by liquid scintillation spectrometric analysis
In short: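 RNA-dependent DNA polymerase reaction in 50 mM Tris-HCl pH 7.4 (37°C), 60 mM KCl, 5 mM MgCl2, with 10 µM [3H]-TTP and 40 nM poly(rA)-oligo(dT)16. Started with 10 nM RT, 20 min at 37°C. Quenched in ice-cold 10% TCA plus 20 mM sodium pyrophosphate, glass-fiber filtered, washed with TCA and ethanol. Incorporation counted by liquid scintillation.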

Point of comparison: `CC(c1cccc2ccccc12)n1cc(O)c(=O)c(C(=O)O)c1` (stereo not drawn), pIC50 4.72. Against it:
- CCOC(=O)c1cn(Cc2ccc(F)cc2)cc(O)c1=O — lower, < 4.60
- O=C(O)c1cn(Cc2ccc(F)c(Cl)c2)cc(O)c1=O — lower, < 4.60
- O=C(O)c1c[nH]cc(O)c1=O — lower, < 4.60
- NCc1ccc(-c2ccc(Cn3cc(O)c(=O)c(C(=O)O)c3)cc2)cc1 — 0.77 log units higher, 5.49
- O=C(O)c1cn(Cc2ccc(Cl)cc2)cc(O)c1=O — lower, < 4.60
- O=C(O)c1cn(Cc2ccc(F)cc2)cc(O)c1=O — lower, < 4.60
- O=C(O)c1cn(CC2(c3ccccc3)CCCC2)cc(O)c1=O — 1.02 log units higher, 5.74
- O=C(O)c1cn(Cc2ccc(F)cc2F)cc(O)c1=O — lower, < 4.60
- Cc1cc(Cn2cc(O)c(=O)c(C(=O)O)c2)ccc1F — lower, < 4.60
- O=C(O)c1cn(Cc2ccc(Cl)c(Cl)c2)cc(O)c1=O — lower, < 4.60
- O=C(O)c1ccc(Cn2cc(O)c(=O)c(C(=O)O)c2)cc1 — lower, < 4.60
- O=C(O)c1cn(Cc2cccc(C(F)(F)F)c2)cc(O)c1=O — lower, < 4.60
- O=C(O)c1cn(Cc2ccccc2)cc(O)c1=O — lower, < 4.60

Test system: Human immunodeficiency virus 1
Assay: Inhibition of HIV-1 RT-RNase H domain expressed in Escherichia coli JM109 at 30 uM using HTS-1 as substrate preincubated with substrate for 10 mins followed by compound/MgCl2 addition incubated for 2 mins by fluorescence-based assay
In short: (§2)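 Excess-RT order-of-addition RNase H assay. RT is pre-incubated 10 min at 37 °C with inhibitor or with substrate. Remaining components are added and the reaction runs 2 min at 37 °C. Fluorescence is DMSO-control corrected. Mean ± SD of two independent experiments.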

Work on `O=C(O)c1cn(CC2(c3ccccc3)CCCC2)cc(O)c1=O` yielded an inhibition of 15%.

Test system: not listed separately
Assay: Inhibition of HIV-1 RT-RNase H domain fragment expressed in Escherichia coli by fluorescence-based assay
Set-up: species or system Human immunodeficiency virus 1

Point of comparison: `NCc1ccc(-c2ccc(Cn3cc(O)c(=O)c(C(=O)O)c3)cc2)cc1`, pIC50 5.36. Against it:
- CCOC(=O)c1cn(Cc2ccc(F)cc2)cc(O)c1=O — lower, < 4.60
- O=C(O)c1cn(Cc2ccc(F)c(Cl)c2)cc(O)c1=O — 0.35 log units lower, 5.01
- O=C(O)c1c[nH]cc(O)c1=O — 0.70 log units lower, 4.66
- O=C(O)c1cn(Cc2ccc(F)cc2)cc(O)c1=O — 0.25 log units lower, 5.11
- O=C(O)c1cn(CC2(c3ccccc3)CCCC2)cc(O)c1=O — 0.27 log units lower, 5.09
- O=C(O)c1cn(Cc2ccc(F)cc2F)cc(O)c1=O — within 0.2 log units, 5.17
- Cc1cc(Cn2cc(O)c(=O)c(C(=O)O)c2)ccc1F — 0.35 log units lower, 5.01
- O=C(O)c1cn(Cc2ccc(Cl)c(Cl)c2)cc(O)c1=O — within 0.2 log units, 5.33
- O=C(O)c1ccc(Cn2cc(O)c(=O)c(C(=O)O)c2)cc1 — 0.51 log units lower, 4.85
- CC(c1cccc2ccccc12)n1cc(O)c(=O)c(C(=O)O)c1 (stereo not drawn) — within 0.2 log units, 5.43
- O=C(O)c1cn(Cc2ccccc2)cc(O)c1=O — 0.40 log units lower, 4.96

Test system: Human immunodeficiency virus 1
Assay: Inhibition of HIV-1 RT-RNase H domain expressed in Escherichia coli JM109 at 30 uM using HTS-1 as substrate preincubated with compound/substrate for 10 mins followed by MgCl2 addition incubated for 10 mins by fluorescence-based assay
In short: (§3)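 Order-of-addition RNase H assay, HIV-1 RT in this format. Final conditions: 100 nM RT, 250 nM HTS-1 RNA/DNA duplex, 6 mM MgCl2, 30 µM inhibitor, 1% DMSO. RT is pre-incubated 10 min at 37 °C with the specified components. Missing components are then added and the reaction runs 10 min at 37 °C. Fluorescence signal is corrected against a DMSO-only control. Mean ± SD of two independent experiments.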

`O=C(O)c1cn(CC2(c3ccccc3)CCCC2)cc(O)c1=O` showed an inhibition of 38%.

Test system: Human immunodeficiency virus 1
Assay: Inhibition of HIV-1 RT-RNase H domain expressed in Escherichia coli JM109 at 30 uM using HTS-1 as substrate preincubated with compound and MgCl2 for 10 mins followed by substrate addition incubated for 10 mins by fluorescence-based assay
In short: as §3

Work on `O=C(O)c1cn(CC2(c3ccccc3)CCCC2)cc(O)c1=O` yielded an inhibition of 84%.

Test system: Human immunodeficiency virus 1
Assay: Inhibition of HIV-1 RT-RNase H domain expressed in Escherichia coli JM109 at 30 uM using HTS-1 as substrate preincubated with substrate for 10 mins followed by compound/MgCl2 addition incubated for 10 mins by fluorescence-based assay
In short: as §3

For `O=C(O)c1cn(CC2(c3ccccc3)CCCC2)cc(O)c1=O`, the inhibition was 18%.

Test system: Human immunodeficiency virus 1
Assay: Inhibition of HIV-1 RT-RNase H domain expressed in Escherichia coli JM109 at 30 uM using HTS-1 as substrate preincubated for 10 mins followed by substrate/MgCl2 addition incubated for 10 mins by fluorescence-based assay
In short: as §3

Compound `O=C(O)c1cn(CC2(c3ccccc3)CCCC2)cc(O)c1=O` has an inhibition of 75%.

Test system: not listed separately
Assay: Inhibition of HIV-1 RT-RNase H activity expressed in Escherichia coli JM109 using internal cleavage measuring HTS-1 as substrate by fluorescence-based assay
Set-up: species or system Human immunodeficiency virus 1
In short: as §1

Point of comparison: `O=C(O)c1cn(Cc2ccc(F)cc2)cc(O)c1=O`, pIC50 4.77. Against it:
- CCOC(=O)c1cn(Cc2ccc(F)cc2)cc(O)c1=O — lower, < 4.60
- O=C(O)c1cn(Cc2ccc(F)c(Cl)c2)cc(O)c1=O — within 0.2 log units, 4.74
- O=C(O)c1c[nH]cc(O)c1=O — lower, < 4.60
- O=C(O)c1cn(CC2(c3ccccc3)CCCC2)cc(O)c1=O — 1.05 log units higher, 5.82
- O=C(O)c1cn(Cc2ccc(F)cc2F)cc(O)c1=O — within 0.2 log units, 4.89
- Cc1cc(Cn2cc(O)c(=O)c(C(=O)O)c2)ccc1F — the same, 4.77
- O=C(O)c1cn(Cc2ccc(Cl)c(Cl)c2)cc(O)c1=O — within 0.2 log units, 4.85
- O=C(O)c1ccc(Cn2cc(O)c(=O)c(C(=O)O)c2)cc1 — lower, < 4.60
- CC(c1cccc2ccccc12)n1cc(O)c(=O)c(C(=O)O)c1 (stereo not drawn) — 0.38 log units higher, 5.15
- O=C(O)c1cn(Cc2ccccc2)cc(O)c1=O — lower, < 4.60

Test system: not listed separately
Assay: Inhibition of HIV-1 RT-RNase H activity expressed in Escherichia coli JM109 using DNA 3'-end directed cleavage measuring HTS-2 as substrate by fluorescence-based assay
Set-up: species or system Human immunodeficiency virus 1
In short: as §1

Point of comparison: `O=C(O)c1cn(CC2(c3ccccc3)CCCC2)cc(O)c1=O`, pIC50 5.29. Against it:
- CCOC(=O)c1cn(Cc2ccc(F)cc2)cc(O)c1=O — lower, < 4.60
- O=C(O)c1cn(Cc2ccc(F)c(Cl)c2)cc(O)c1=O — lower, < 4.60
- O=C(O)c1c[nH]cc(O)c1=O — lower, < 4.60
- NCc1ccc(-c2ccc(Cn3cc(O)c(=O)c(C(=O)O)c3)cc2)cc1 — within 0.2 log units, 5.36
- O=C(O)c1cn(Cc2ccc(Cl)cc2)cc(O)c1=O — lower, < 4.60
- O=C(O)c1cn(Cc2ccc(F)cc2)cc(O)c1=O — lower, < 4.60
- O=C(O)c1cn(Cc2ccc(F)cc2F)cc(O)c1=O — lower, < 4.60
- Cc1cc(Cn2cc(O)c(=O)c(C(=O)O)c2)ccc1F — lower, < 4.60
- O=C(O)c1cn(Cc2ccc(Cl)c(Cl)c2)cc(O)c1=O — lower, < 4.60
- O=C(O)c1ccc(Cn2cc(O)c(=O)c(C(=O)O)c2)cc1 — lower, < 4.60
- CC(c1cccc2ccccc12)n1cc(O)c(=O)c(C(=O)O)c1 (stereo not drawn) — lower, < 4.60
- O=C(O)c1cn(Cc2cccc(C(F)(F)F)c2)cc(O)c1=O — lower, < 4.60
- O=C(O)c1cn(Cc2ccccc2)cc(O)c1=O — lower, < 4.60

Test system: Human immunodeficiency virus 1
Assay: Inhibition of HIV-1 RT-RNase H domain expressed in Escherichia coli JM109 at 30 uM using HTS-1 as substrate preincubated for 10 mins followed by substrate/MgCl2 addition incubated for 2 mins by fluorescence-based assay
In short: as §2

`O=C(O)c1cn(CC2(c3ccccc3)CCCC2)cc(O)c1=O` showed an inhibition of 42%.

Target: Human immunodeficiency virus type 1 integrase (Human immunodeficiency virus 1, UniProt Q7ZJM1, C280S/F185K)
Assay: Inhibition of full-length HIV-1 integrase F185K/C280S double mutant strand transfer activity expressed in Escherichia coli BL21(DE3) using oligo DNA as substrate preincubated for 10 mins followed by substrate addition incubated for 30 mins by plate reader analysis

Human immunodeficiency virus type 1 integrase, sequence (Q7ZJM1 entry or part of it C280S/F185K): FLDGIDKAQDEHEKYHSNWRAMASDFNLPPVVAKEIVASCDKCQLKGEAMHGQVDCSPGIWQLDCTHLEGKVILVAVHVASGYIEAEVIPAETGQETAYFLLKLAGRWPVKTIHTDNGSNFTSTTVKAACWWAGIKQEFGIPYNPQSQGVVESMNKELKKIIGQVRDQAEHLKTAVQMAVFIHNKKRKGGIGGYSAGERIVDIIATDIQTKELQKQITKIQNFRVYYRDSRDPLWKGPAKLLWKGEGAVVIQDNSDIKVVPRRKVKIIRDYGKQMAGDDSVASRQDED

Point of comparison: `O=C(O)c1cn(Cc2ccc(Cl)c(Cl)c2)cc(O)c1=O`, pIC50 4.44. Against it:
- CCOC(=O)c1cn(Cc2ccc(F)cc2)cc(O)c1=O — lower, < 4.00
- O=C(O)c1cn(Cc2ccc(F)c(Cl)c2)cc(O)c1=O — within 0.2 log units, 4.35
- O=C(O)c1c[nH]cc(O)c1=O — lower, < 4.00
- NCc1ccc(-c2ccc(Cn3cc(O)c(=O)c(C(=O)O)c3)cc2)cc1 — 0.67 log units higher, 5.11
- O=C(O)c1cn(Cc2ccc(F)cc2)cc(O)c1=O — within 0.2 log units, 4.46
- O=C(O)c1cn(CC2(c3ccccc3)CCCC2)cc(O)c1=O — 0.41 log units higher, 4.85
- O=C(O)c1cn(Cc2ccc(F)cc2F)cc(O)c1=O — lower, < 4.00
- Cc1cc(Cn2cc(O)c(=O)c(C(=O)O)c2)ccc1F — lower, < 4.00
- O=C(O)c1ccc(Cn2cc(O)c(=O)c(C(=O)O)c2)cc1 — lower, < 4.00
- CC(c1cccc2ccccc12)n1cc(O)c(=O)c(C(=O)O)c1 (stereo not drawn) — 1.21 log units higher, 5.65
- O=C(O)c1cn(Cc2ccccc2)cc(O)c1=O — within 0.2 log units, 4.46
